Test results as given in ChEMBL document CHEMBL2321792, “Synthesis and antimalarial activity of 3,3-spiroanellated 5,6-disubstituted 1,2,4-trioxanes” (ACS Med Chem Lett, 2013).
Converted amounts (≈) assume the structure as drawn. The source made the active and inactive calls. The rule behind the calls is not given here.

How the values were obtained:
[1] = tested on: Plasmodium yoelii nigeriensis; experiment: Antimalarial activity against chloroquine, mefloquine and halofantrine-resistant Plasmodium yoelii nigeriensis infected in Swiss mouse assessed as protection against parasite-induced mortality at 96 mg/kg, im administered for 4 days measured on day 28; assay type: functional, organism-based; set-up: dose 96 mg/kg
Procedure, shortened: (§1)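 Peters 4-day test in Swiss mice infected with multidrug-resistant P. yoelii nigeriensis. Groups of 5 mice were dosed once daily for 4 days at the stated mg/kg, oral or i.m. Mice were followed to day 28. Protection is the percentage of treated mice surviving to day 28, read from the alive/total count per group.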

[2] = tested on: Plasmodium yoelii nigeriensis; experiment: Antimalarial activity against chloroquine, mefloquine and halofantrine-resistant Plasmodium yoelii nigeriensis infected in Swiss mouse assessed as protection against parasite-induced mortality at 96 mg/kg, po administered for 4 days measured on day 28; assay type: functional, organism-based; set-up: dose 96 mg/kg, route po po po po po po po po po po po; procedure, shortened: as §1
[3] = tested on: Plasmodium yoelii nigeriensis; experiment: Antimalarial activity against chloroquine, mefloquine and halofantrine-resistant Plasmodium yoelii nigeriensis infected in Swiss mouse assessed as suppression of parasitemia at 96 mg/kg, im administered for 4 days measured on day 4; assay type: functional; conditions: 96 h, route intramuscular
Procedure, shortened: (§2)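 Swiss mice infected with multidrug-resistant P. yoelii nigeriensis were treated by the Peters procedure: 5 per group, dosed daily for 4 days, oral or i.m. Parasitaemia was read on day 4 against an untreated control group. Suppression = [(c − t)/c] × 100, where c is control and t is treated parasitaemia. 100% means parasites were below the detection limit.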

[4] = tested on: Plasmodium yoelii nigeriensis; experiment: Antimalarial activity against chloroquine, mefloquine and halofantrine-resistant Plasmodium yoelii nigeriensis infected in Swiss mouse assessed as suppression of parasitemia at 96 mg/kg, po administered for 4 days measured on day 4; assay type: functional; conditions: 96 h; procedure, shortened: as §2
[5] = tested on: Plasmodium yoelii nigeriensis; experiment: Antimalarial activity against chloroquine, mefloquine and halofantrine-resistant Plasmodium yoelii nigeriensis infected in Swiss mouse assessed as protection against parasite-induced mortality at 24 mg/kg, po administered for 4 days measured on day 28; assay type: functional; procedure, shortened: as §1
[6] = tested on: Plasmodium yoelii nigeriensis; experiment: Antimalarial activity against chloroquine, mefloquine and halofantrine-resistant Plasmodium yoelii nigeriensis infected in Swiss mouse assessed as protection against parasite-induced mortality at 48 mg/kg, po administered for 4 days measured on day 28; assay type: functional; procedure, shortened: as §1
[7] = tested on: Plasmodium yoelii nigeriensis; experiment: Antimalarial activity against chloroquine, mefloquine and halofantrine-resistant Plasmodium yoelii nigeriensis infected in Swiss mouse assessed as suppression of parasitemia at 24 mg/kg, po administered for 4 days measured on day 4; assay type: functional; conditions: 96 h; procedure, shortened: as §2
[8] = tested on: Plasmodium yoelii nigeriensis; experiment: Antimalarial activity against chloroquine, mefloquine and halofantrine-resistant Plasmodium yoelii nigeriensis infected in Swiss mouse assessed as suppression of parasitemia at 48 mg/kg, po administered for 4 days measured on day 4; assay type: functional; conditions: 96 h; procedure, shortened: as §2
[9] = target: T1, Cytochrome P450 2C11 (Rattus norvegicus, UniProt P08683); experiment: Inhibition of CYP2C11 in rat liver microsome using diclofenac as substrate by HPLC-PDA analysis; assay type: ADME, microsomes
T1 sequence (P08683 whole entry): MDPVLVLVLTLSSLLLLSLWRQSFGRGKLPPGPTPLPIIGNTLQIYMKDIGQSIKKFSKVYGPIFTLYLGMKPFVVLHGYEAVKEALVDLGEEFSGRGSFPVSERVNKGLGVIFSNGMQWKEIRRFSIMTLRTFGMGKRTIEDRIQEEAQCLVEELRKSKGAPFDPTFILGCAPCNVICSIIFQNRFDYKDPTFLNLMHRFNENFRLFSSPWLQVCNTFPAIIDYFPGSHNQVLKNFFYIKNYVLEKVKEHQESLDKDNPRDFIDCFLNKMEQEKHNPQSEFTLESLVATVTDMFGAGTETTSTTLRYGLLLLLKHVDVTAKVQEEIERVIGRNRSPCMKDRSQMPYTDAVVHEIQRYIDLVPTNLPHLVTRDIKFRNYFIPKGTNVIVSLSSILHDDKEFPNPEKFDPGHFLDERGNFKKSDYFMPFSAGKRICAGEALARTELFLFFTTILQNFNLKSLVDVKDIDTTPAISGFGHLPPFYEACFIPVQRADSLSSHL

[10] = Half life in rat liver microsomes at […] by HPLC-PDA analysis; assay type: ADME, Microsome
[11] = Intrinsic clearance in rat liver microsomes at […] by HPLC-PDA analysis; assay type: ADME, Microsome; conditions: read-out: CLH
[12] = target: T2, Cytochrome P450 1A2 (Rattus norvegicus, UniProt P04799); experiment: Inhibition of CYP1A2 in rat liver microsome using phenacetin as substrate by HPLC-PDA analysis; assay type: ADME, microsomes
T2 sequence (P04799 whole entry): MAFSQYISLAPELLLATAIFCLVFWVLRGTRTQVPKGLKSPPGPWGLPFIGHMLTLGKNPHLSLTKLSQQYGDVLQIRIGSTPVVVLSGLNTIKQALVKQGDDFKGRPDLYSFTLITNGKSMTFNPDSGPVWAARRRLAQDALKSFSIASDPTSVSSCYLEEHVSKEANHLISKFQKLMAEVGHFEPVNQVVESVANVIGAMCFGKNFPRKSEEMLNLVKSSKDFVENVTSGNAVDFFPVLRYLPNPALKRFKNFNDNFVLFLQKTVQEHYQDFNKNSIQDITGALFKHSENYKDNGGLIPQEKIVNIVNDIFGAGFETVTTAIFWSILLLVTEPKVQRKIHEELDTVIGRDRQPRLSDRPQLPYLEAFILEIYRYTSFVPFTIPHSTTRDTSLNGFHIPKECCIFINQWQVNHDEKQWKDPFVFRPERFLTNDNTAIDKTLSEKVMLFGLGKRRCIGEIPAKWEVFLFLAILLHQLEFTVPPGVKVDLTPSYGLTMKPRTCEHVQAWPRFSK

[13] = Inhibition of CYP3A in rat liver microsome using testosterone as substrate by HPLC-PDA analysis; assay type: ADME, microsomes
[14] = target: T3, Cytochrome P450 2D4 (Rattus norvegicus, UniProt Q64680); experiment: Inhibition of CYP2D4 in rat liver microsome using dextromethorphan as substrate by HPLC-PDA analysis; assay type: ADME, microsomes
T3 sequence (Q64680 whole entry): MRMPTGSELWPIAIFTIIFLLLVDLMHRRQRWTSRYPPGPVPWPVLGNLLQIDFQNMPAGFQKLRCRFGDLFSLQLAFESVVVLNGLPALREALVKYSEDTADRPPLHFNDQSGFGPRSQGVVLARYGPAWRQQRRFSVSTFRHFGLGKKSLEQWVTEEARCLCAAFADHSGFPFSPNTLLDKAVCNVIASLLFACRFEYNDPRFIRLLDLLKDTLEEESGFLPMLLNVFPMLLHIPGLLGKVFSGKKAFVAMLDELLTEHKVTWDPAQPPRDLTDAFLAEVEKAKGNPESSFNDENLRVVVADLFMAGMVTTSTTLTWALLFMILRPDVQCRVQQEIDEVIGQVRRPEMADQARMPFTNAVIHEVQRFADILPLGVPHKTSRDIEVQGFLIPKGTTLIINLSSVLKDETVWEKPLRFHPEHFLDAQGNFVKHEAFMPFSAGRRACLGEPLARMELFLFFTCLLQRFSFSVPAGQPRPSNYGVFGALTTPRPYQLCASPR

[15] = tested on: Plasma; experiment: Fraction unbound in rat plasma at 10 uM by ultra-filtration method; assay type: ADME, cell-free
[16] = Metabolic stability in rat liver microsomes at […] after 30 mins by HPLC-PDA analysis; assay type: ADME, Microsome; conditions: read-out: Stability
[17] = Solubility of the compound in distilled water after 24 hrs by shake flask method; assay type: physicochemical
[18] = Distribution coefficient, log D of the compound at pH 7.4 by HPLC-PDA analysis; assay type: physicochemical; conditions: octanol/water
[19] = tested on: Plasmodium yoelii nigeriensis; experiment: Antimalarial activity against chloroquine, mefloquine and halofantrine-resistant Plasmodium yoelii nigeriensis infected in Swiss mouse assessed as protection against parasite-induced mortality at 12 mg/kg, po administered for 4 days measured on day 28; assay type: functional, organism-based; set-up: dose 12 mg/kg; procedure, shortened: as §1
[20] = Effective permeability coefficient of the compound in Sprague-Dawley rat intestine at 10 uM by In-situ single pass intestinal perfusion technique; assay type: ADME, tissue-based; conditions: other: in situ single pass intestinal perfusion, read-out: Peff
[21] = tested on: Plasmodium yoelii nigeriensis; experiment: Antimalarial activity against chloroquine, mefloquine and halofantrine-resistant Plasmodium yoelii nigeriensis infected in Swiss mouse assessed as suppression of parasitemia at 12 mg/kg, po administered for 4 days measured on day 4; assay type: functional; conditions: 96 h; procedure, shortened: as §2

Compound: C=C(c1ccc(C)cc1)[C@H]1OOC2(O[C@@H]1c1ccc(C)cc1)C1CC3CC(C1)CC2C3 (relative stereo)
- Activity [1]: inactive
- Activity [2]: inactive
- inhibition in vivo at 96 mg/kg [3]: 5.76%
- inhibition in vivo at 96 mg/kg [4]: 36.7%

Compound: C=C(c1ccc(F)cc1)[C@H]1OOC2(O[C@@H]1c1ccc(F)cc1)C1CC3CC(C1)CC2C3 (relative stereo)
- Activity [2]: inactive
- inhibition in vivo at 96 mg/kg [4]: 16.7%

Compound: C=C(c1ccccc1)[C@H]1OOC2(CCCC2)O[C@@H]1c1ccccc1 (relative stereo)
- Activity [1]: inactive
- Activity [2]: inactive
- inhibition in vivo at 96 mg/kg [3]: 46.9%
- inhibition in vivo at 96 mg/kg [4]: 23.8%

Compound: C=C(c1ccccc1)[C@H]1OOC2(CCCCC2)O[C@@H]1c1ccccc1 (relative stereo)
- Activity [1]: inactive
- Activity [2]: inactive
- inhibition in vivo at 96 mg/kg [3]: 22.3%
- inhibition in vivo at 96 mg/kg [4]: 34.5%

Compound: C=C(c1ccc(Br)cc1)[C@H]1OOC2(CCCC2)O[C@@H]1c1ccc(Br)cc1 (relative stereo)
- Activity [5]: inactive
- Activity [6]: 20%
- inhibition in vivo at 24 mg/kg [7]: 98.6%
- inhibition in vivo at 48 mg/kg [8]: 100%

Compound: CCO[C@H]1O[C@@H]2O[C@@]3(C)CC[C@H]4[C@H](C)CC[C@@H]([C@H]1C)[C@@]24OO3 [ARTEMOTIL]
- IC50 [9]: > 100 µM
- half-life [10]: 47.4 min
- microsomal CLint [11]: 36.6 µL/min/mg
- IC50 [12]: > 100 µM
- IC50 [13]: > 100 µM
- IC50 [14]: > 100 µM
- Fu [15]: 1%
- remaining at 0.5 h [16]: 50%
- solubility ([17]; buffer, 24 h): Insoluble
- logD [18]: 3.6
- Activity [5]: 20%
- Activity [6]: 100%
- inhibition in vivo at 24 mg/kg [7]: 100%
- inhibition in vivo at 48 mg/kg [8]: 100%

Compound: C=C(c1ccc(OC)cc1)[C@H]1OOC2(O[C@@H]1c1ccc(OC)cc1)C1CC3CC(C1)CC2C3 (relative stereo)
- Activity [2]: inactive
- inhibition in vivo at 96 mg/kg [4]: 24.6%

Compound: C=C(c1ccccc1)[C@H]1OOC2(O[C@@H]1c1ccccc1)C1CC3CC(C1)CC2C3 (relative stereo)
- Activity [1]: inactive
- Activity [2]: inactive
- inhibition in vivo at 96 mg/kg [3]: 44.8%
- inhibition in vivo at 96 mg/kg [4]: 32.4%

Compound: C=C(c1ccc(Cl)cc1)[C@H]1OOC2(O[C@@H]1c1ccc(Cl)cc1)C1CC3CC(C1)CC2C3 (relative stereo)
- inhibition in vivo at 96 mg/kg [4]: 77.2%

Compound: C=C(c1ccc(Br)cc1)[C@H]1OOC2(CCCCC2)O[C@@H]1c1ccc(Br)cc1 (relative stereo)
- inhibition in vivo at 96 mg/kg [4]: 100%

Compound: C=C(c1ccc(F)cc1)[C@H]1OOC2(CCCC2)O[C@@H]1c1ccc(F)cc1 (relative stereo)
- Activity [2]: inactive
- inhibition in vivo at 96 mg/kg [4]: 22.5%

Compound: C=C(c1ccc(F)cc1)[C@H]1OOC2(CCCCC2)O[C@@H]1c1ccc(F)cc1 (relative stereo)
- Activity [2]: inactive
- inhibition in vivo at 96 mg/kg [4]: 42.5%

Compound: C=C(c1ccc(C)cc1)[C@H]1OOC2(CCCCC2)O[C@@H]1c1ccc(C)cc1 (relative stereo)
- Activity [1]: inactive
- Activity [5]: inactive
- Activity [6]: inactive
- inhibition in vivo at 24 mg/kg [7]: 49.6%
- inhibition in vivo at 48 mg/kg [8]: 89.4%
- inhibition in vivo at 96 mg/kg [3]: 16.6%

Compound: C=C(c1ccc(Cl)cc1)[C@H]1OOC2(CCCCC2)O[C@@H]1c1ccc(Cl)cc1 (relative stereo)
- Activity [1]: inactive
- Activity [19]: inactive
- half-life [10]: 23 min
- microsomal CLint [11]: 60.3 µL/min/mg
- Fu [15]: 0.8%
- Papp at 10 µM [20]: 113 ×10⁻⁶ cm/s
- solubility thermodynamic at 24 h ([17]; distilled water): 13 µM (≈ 5.27 µg/mL)
- logD [18]: 4.23
- Activity [5]: 100%
- Activity [6]: Active
- inhibition in vivo at 12 mg/kg [21]: 100%
- inhibition in vivo at 24 mg/kg [7]: 100%
- inhibition in vivo at 96 mg/kg [3]: 3.45%
- inhibition in vivo at 96 mg/kg [4]: 100%

Compound: C=C(c1ccc(Cl)cc1)[C@H]1OOC2(CCCC2)O[C@@H]1c1ccc(Cl)cc1 (relative stereo)
- Activity [2]: inactive
- inhibition in vivo at 96 mg/kg [4]: 63.6%

Compound: C=C(c1ccc(Br)cc1)[C@H]1OOC2(O[C@@H]1c1ccc(Br)cc1)C1CC3CC(C1)CC2C3 (relative stereo)
- Activity [2]: inactive
- inhibition in vivo at 96 mg/kg [4]: 18.1%

Compound: C=C(c1ccc(C)cc1)[C@H]1OOC2(CCCC2)O[C@@H]1c1ccc(C)cc1 (relative stereo)
- Activity [2]: inactive
- inhibition in vivo at 96 mg/kg [4]: 100%
